In ChEMBL document CHEMBL2057098, “Novel 1,2,4-triazolo[1,5-a]pyridines and their fused ring systems attenuate oxidative stress and prolong lifespan of Caenorhabiditis elegans” (2012):
Calls of active or inactive are those of the source. The calls are words filed in the database; no cut-off is given here.

Columns and labels:
Caenorhabditis elegans [1] = test: Antioxidant activity in wild type Caenorhabditis elegans Bristol N2 assessed as decrease in oxidative stress-induced carboxymethyllysine formation by ELISA; type: functional, organism-based
In short: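 Protein extracts came from N2 worms treated for 7 days with or without compound, with 40 μM FUDR; protein was quantified. CML was measured by competitive ELISA on streptavidin-coated plates using biotinylated glucose-glycated BSA and an HRP-labelled mouse monoclonal anti-CML antibody.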

Caenorhabditis elegans [2] = test: Antioxidant activity against parquat-induced oxidative stress in wild type Caenorhabditis elegans Bristol N2 assessed as increase in survival time at 1 uM (reference value: 17.64 +/- 0.19 days); type: functional
Caenorhabditis elegans [3] = test: Antioxidant activity against heat-induced oxidative stress in wild type Caenorhabditis elegans Bristol N2 assessed as increase in survival time at 500 nM […] relative to control; type: functional
Caenorhabditis elegans [4] = test: Antioxidant activity against heat-induced oxidative stress in wild type Caenorhabditis elegans Bristol N2 assessed as increase in survival time at 1 uM […] relative to control; type: functional
Caenorhabditis elegans [5] = test: Antioxidant activity against parquat-induced oxidative stress in wild type Caenorhabditis elegans Bristol N2 assessed as increase in survival time at 50 nM (reference value: 17.64 +/- 0.19 days); type: functional
Caenorhabditis elegans [6] = test: Antioxidant activity against heat-induced oxidative stress in wild type Caenorhabditis elegans Bristol N2 assessed as increase in survival time measured for 16 hrs at 37 degC relative to control; type: functional, organism-based
Caenorhabditis elegans [7] = test: Antioxidant activity against heat-induced oxidative stress in wild type Caenorhabditis elegans Bristol N2 assessed as increase in survival time at 50 nM […] relative to control; type: functional
Caenorhabditis elegans [8] = test: Antioxidant activity against parquat-induced oxidative stress in wild type Caenorhabditis elegans Bristol N2 assessed as increase in survival time at 500 nM (reference value: 17.64 +/- 0.19 days); type: functional
Caenorhabditis elegans [9] = test: Antioxidant activity against lipid peroxidation in wild type Caenorhabditis elegans Bristol N2 assessed as decrease of malondialdehyde level; type: functional, organism-based
In short: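 N2 worms were kept 7 days on plates with 40 μM FUDR, with or without compound. They were washed by sucrose flotation, homogenised in Tris-HCl pH 7.9 buffer with protease inhibitors, and centrifuged. The lysate was treated with 8.1% SDS for 10 min at room temperature, then boiled 60 min with 20% acetic acid and 0.6% thiobarbituric acid, with 0.01% BHT present. A butanol:pyridine (15:1) extract was read at 532 nm against a tetramethoxypropane standard. MDA was expressed as nmol/g protein.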

Caenorhabditis elegans [10] = test: Antioxidant activity against parquat-induced oxidative stress in wild type Caenorhabditis elegans Bristol N2 assessed as increase in survival time; type: functional, organism-based
In short: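 Seven-day-old synchronised N2 adults, 30 worms per trial at 20 °C. Worms were placed overnight on agar containing paraquat and 40 μM FUDR, with or without test compound. Viability was scored over a 20 h period. Three independent experiments.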

Caenorhabditis elegans [11] = test: Antioxidant activity against parquat-induced oxidative stress in wild type Caenorhabditis elegans Bristol N2 assessed as increase in survival time at 500 nM to 1 uM; type: functional, organism-based
In short: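 Age-synchronised 7-day-old adult N2 worms were placed overnight on agar plates with 40 μM FUDR and paraquat, with or without compound (50 nM, 500 nM, 1 μM), at 20 °C. Viability was scored over 20 h, with 30 worms per trial in three independent experiments. Survival was plotted as Kaplan–Meier curves.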

## CCSc1nn2c(=O)c(C#N)c(N)c(C#N)c2n1-c1ccccc1
Caenorhabditis elegans [1]
  Activity: Dose-dependent effect
Caenorhabditis elegans [2]
  Time: 21 days
Caenorhabditis elegans [3]
  fold change (FC): 2
Caenorhabditis elegans [4]
  fold change (FC): 2.5
Caenorhabditis elegans [5]
  Time: 18 days
Caenorhabditis elegans [6]
  Activity: Dose-dependent effect
Caenorhabditis elegans [7]
  fold change (FC): 1.8
Caenorhabditis elegans [8]
  Time: 19.76 days
Caenorhabditis elegans [9]
  Activity: Dose-dependent effect
Caenorhabditis elegans [10]
  Activity: Dose-dependent effect

## CCSc1nn2c(=O)c(/C=N/O)c(NCC(C)C)c(C#N)c2n1-c1ccccc1
Caenorhabditis elegans [11]
  Activity: inactive
Caenorhabditis elegans [8]
  Activity: inactive

## CCSc1nn2c(=O)c(/C=N/O)c(Cl)c(C#N)c2n1-c1ccccc1
Caenorhabditis elegans [11]
  Activity: inactive
Caenorhabditis elegans [8]
  Activity: inactive

## CCOC(=O)c1cc2c(=O)n3nc(SCC)n(-c4ccccc4)c3c(C#N)c2[nH]1
Caenorhabditis elegans [11]
  Activity: inactive
Caenorhabditis elegans [8]
  Activity: inactive
